High-throughput results (PubChem)
In the library only some 2.9% were active in any assay of this set; here they are far more common.
TRPC4 potent – positive allosteric modulators of TRPC4, primary screen, cell-based, mouse TRPC4beta, HEK293 mu-opioid, Fluo-4 calcium; Short transient receptor potential channel 4 (Mus musculus), Q9QUQ5; DAMGO EC20, Fluo-4 Ca2+ flux; stronger effect = higher value; B-score at 10 µM; hit rate 0.42% among 310,000; AID 2227, 2009;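 active = B-score of calcium response area above 5 SD of library B-scores, with initial fluorescence ratio within 5 SD of library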
Kir21 block – inhibitors of mouse Kir2.1 inward-rectifier potassium channel; HEK293-Kir2.1, FluxOR thallium flux fluorescence; stronger effect = lower value; B-score at 10 µM; hit rate 0.85% among 310,000;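 active = fluorescence ratio B-score at or below minus 3 SD of library scores, with starting-brightness B-score within 2 SD, cut at about -4.2 in these data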;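 note: channel flux triggered by added potassium and thallium sulfate stimulus; B-score of peak minus minimum fluorescence over baseline after thallium stimulus; more negative B-score means stronger Kir2.1 block with less thallium influx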
Target sequence (P35561 whole entry, looked up): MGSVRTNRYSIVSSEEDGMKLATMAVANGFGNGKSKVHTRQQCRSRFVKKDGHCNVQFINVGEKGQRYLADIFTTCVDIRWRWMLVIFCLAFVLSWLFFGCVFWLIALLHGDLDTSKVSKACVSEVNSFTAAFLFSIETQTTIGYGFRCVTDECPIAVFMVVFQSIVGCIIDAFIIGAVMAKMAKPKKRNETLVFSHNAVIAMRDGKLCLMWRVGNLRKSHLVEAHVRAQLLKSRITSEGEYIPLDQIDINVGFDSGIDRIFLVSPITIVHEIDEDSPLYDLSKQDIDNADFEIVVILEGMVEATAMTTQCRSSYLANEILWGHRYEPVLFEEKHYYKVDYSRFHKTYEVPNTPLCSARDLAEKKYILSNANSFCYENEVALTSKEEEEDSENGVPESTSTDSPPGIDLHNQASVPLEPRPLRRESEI
TRPC6 activator – mouse TRPC6 channel activators, primary screen, cell-based, HEK293, membrane potential dye | Short transient receptor potential channel 6 (Mus musculus), Q61143 | HEK293-TRPC6 membrane potential dye fluorescence; stronger effect = higher value | B-score at 10 µM | hit rate 0.13% among 310,000 | AID 2550, 2010;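 active = B-score of the integrated fluorescence ratio above library mean plus 3 SD, and starting fluorescence ratio within library mean plus 5 SD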;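 note: higher score means more depolarization so channel activation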
TRPC4 block – inhibitors of mouse TRPC4 channel, primary screen, Fluo4 calcium, HEK293 TRPC4beta/mu-opioid cells. Short transient receptor potential channel 4 (Mus musculus), Q9QUQ5. DAMGO-evoked Fluo4 calcium flux; stronger effect = lower value. B-score at 10 µM. hit rate 0.39% among 300,000. AID 2247, 2010;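 active = B-score over 3 SD under the library average, no early fluorescence shift, positive overall ratio signal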
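Assay system: HEK293 cells with stable TRPC4beta plus mu-opioid receptor expression; Probe or stimulus: DAMGO in two steps, submaximal then maximal; Dosing: single-point compound dosing; Measured by: Fluo4 calcium-dye fluorescence, kinetic read; Read-out basis: B score from integrated Fluo4 fluorescence ratio.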
TRPC4 act – activators of mouse TRPC4 channel, primary screen, Fluo4 calcium, HEK293 TRPC4beta/mu-opioid cells. Fluo4 calcium fluorescence; stronger effect = higher value. B-score at 10 µM. hit rate 0.49% among 310,000;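 active = B-score above 5 SD of library B-scores, and initial fluorescence ratio not above library mean plus 5 SD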;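 note: positive B-score marks a calcium rise read as TRPC4 activation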
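Incubation: 45 min room-temperature Fluo4 loading, 110 s read / System: HEK293 cells stably co-expressing mouse TRPC4beta and mu-opioid receptor / Signal: Fluo4 fluorescence, kinetic / Control set: buffer (low) and maximal DAMGO (high) / Measure: integrated baseline-normalised fluorescence ratio, converted to per-well B score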
TRPC6 inhibitor – mouse TRPC6 channel inhibitors, primary screen, cell-based, HEK293, membrane potential dye; Short transient receptor potential channel 6 (Mus musculus), Q61143; ACh-evoked depolarization; stronger effect = lower value; B-score at 10 µM; hit rate 1.1% among 310,000; AID 2553, 2010;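 active = B-score under library mean minus 3 SD, initial fluorescence not abnormally high, positive integrated signal ratio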;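 note: B-score derived from integrated fluorescence ratio over the kinetic read; more negative B-score means stronger inhibition of depolarization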
TRPC4 spec 2 – second selectivity test of TRPC6 inhibitors: effect on mouse TRPC4. HEK293 TRPC4/MOR, membrane potential dye fluorescence; channel activated by saturating DAMGO dose. inhibition, % at 10 µM. shares compounds with TRPC6 inhibitor. hit rate 42% among 920;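 active = compounds whose fluorescence signal differed from control wells by over 3 SD, either direction, in both duplicate plates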
TRPC4 spec – mouse TRPC4 modulation by TRPC6 hits, confirmation, selectivity assay for TRPC6 inhibitor project, cell-based, HEK293 TRPC4/mu-opioid, membrane potential dye. shares compounds with TRPC6 inhibitor. membrane potential fluorescence. activity change, negative = inhibition, % at 10 µM. hit rate 61% among 920;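 active = rise or fall in signal beyond 3 SD of buffer-only wells in both replicate plates, either sign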;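 note: integrated kinetic ratio of fluorescence range over baseline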
HEK293 MPD ctr 2-1 – nonspecific membrane potential effects, parental HEK293, confirmation, counter-screen for TRPC6 inhibitor project, cell-based, second counter screen. parental HEK293 membrane potential dye fluorescence; maximal acetylcholine challenge after compound addition. shares compounds with TRPC6 inhibitor. signal change vs control, % at 10 µM. hit rate 31% among 920;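 active = membrane potential signal moving either way by over 3 SD of the maximum-effect control, in both duplicate plates, meaning non-specific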
HEK293 MPD ctr-1 – membrane potential modulation in parental HEK293, confirmation, counter-screen for TRPC6 inhibitor project, cell-based; parental HEK293 membrane potential dye fluorescence; AID 2780, 2010; membrane potential signal change, % at 10 µM; shares compounds with TRPC6 inhibitor; hit rate 60% among 920;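 active = membrane potential signal shifting up or down by more than 3 SD of buffer-only wells, on both duplicate plates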
HEK293 MPD ctr-2 – parental HEK293 membrane potential modulation, confirmation, counter-screen for TRPC6 modulator project, cell-based; shares compounds with TRPC6 inhibitor; membrane potential dye fluorescence; membrane potential signal change, % at 10 µM; hit rate 51% among 2,400; AID 488924, 2010;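 active = membrane potential signal moves up or down beyond 5 SD from buffer-only wells, on both duplicate plates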
HEK293 MPD ctr 2-2 – parental HEK293 nonspecific activity of TRPC6 modulators, second screen | inhibition, % at 10 µM | membrane potential dye fluorescence; after compound, maximal acetylcholine stimulation | hit rate 14% among 2,400 | shares compounds with TRPC6 inhibitor;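 active = membrane potential signal drops by more than 5 SD from the mean control signal, in both duplicate plates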
TRPC4 ctr mod – TRPC4 modulation by TRPC6 hit compounds, confirmation, selectivity assay for TRPC6 modulator project, cell-based, HEK293 TRPC4/mu-opioid, membrane potential dye, mouse. shares compounds with TRPC6 inhibitor. percent change from control (negative = decrease, positive = increase), % at 10 µM. membrane potential fluorescence. AID 488927, 2010. hit rate 69% among 2,400;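 active = membrane potential signal moved up or down beyond 5 SD of buffer control wells, in both duplicate plates, actives on both sides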
TRPC4 ctr inh 2 – second selectivity test of TRPC6 modulators against mouse TRPC4. inhibition, % at 10 µM. AID 488928. HEK293 TRPC4/mu-opioid, membrane potential dye fluorescence; stimulated with maximal-effect DAMGO. shares compounds with TRPC6 inhibitor. hit rate 55% among 2,400;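 active = drop in membrane potential signal beyond 5 SD of the control wells in both duplicate plates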;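 note: TRPC4 counter screen for TRPC6 hits run under conditions tuned for TRPC6 not TRPC4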
TRPC6 block conf – mouse TRPC6 channel inhibitors, confirmation, HEK293 cells, membrane potential dye, duplicate; shares compounds with TRPC6 inhibitor; ACh-evoked depolarization; inhibition, % at 10 µM; hit rate 43% among 3,300; AID 488960, 2010;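 active = fluorescence ratio falls more than 5 SD below the full-stimulation control mean, in both duplicate runs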;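 note: integrated fluorescence ratio of peak minus minimum over baseline after agonist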
TRPC6 act confirm – mouse TRPC6 channel activators, confirmation, HEK293 cells, membrane potential dye, duplicate; hit rate 11% among 2,800; shares compounds with TRPC6 inhibitor; AID 488961, 2010; activation, % at 10 µM; HEK293-TRPC6 membrane potential dye fluorescence, FDSS;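 active = ratio signal rise beyond 5 SD above unstimulated control wells' mean, seen in both duplicate runs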
Of the large screens only hits and unclear results are named; the others gave an inactive call (follow-up assays come after a bar, where shown); ! = repeats disagree.

Cc1cc(NC(=O)c2cccs2)n(-c2nc3ccccc3[nH]2)n1	none
CCN(CC)CC(=O)Nc1ccc(/C(C)=N/NC2=NCCN2)cc1	TRPC6 inhibitor -8 | TRPC4 spec 2 inactive | TRPC4 spec -12% | HEK293 MPD ctr 2-1 inactive | HEK293 MPD ctr-1 inactive | TRPC6 block conf inactive | TRPC6 act confirm inactive
COc1cc(/C=C2\SC(=O)N(CCN)C2=O)ccc1OS(=O)(=O)c1cc(C)ccc1C	TRPC6 inhibitor -7.2 | TRPC4 spec 2 inactive | TRPC4 spec inactive | HEK293 MPD ctr 2-1 inactive | HEK293 MPD ctr-1 inactive | TRPC6 block conf inactive | TRPC6 act confirm inactive
O=C(Cc1ccc(-c2ccccc2)cc1)OCC(=O)N1CCCC1=O	none
COc1ccc2nc(C)cc(N3CCN(c4ccccc4)CC3)c2c1	TRPC6 inhibitor -5.11 | HEK293 MPD ctr-2 -174.5% | HEK293 MPD ctr 2-2 inactive | TRPC4 ctr mod -41.0% | TRPC4 ctr inh 2 68.5% | TRPC6 block conf inactive | TRPC6 act confirm inactive
Cc1ccc2nc(-c3cccc(NC(=O)c4ccco4)c3)[nH]c2c1	none
Cc1cc(C)n2nc(C(=O)OCC(=O)Nc3ccc(F)cc3F)nc2n1	none
COc1ccc(-c2n(CC(=O)OC3CC(C)CCC3C(C)C)c3ccccc3[n+]2C)cc1 (stereo not drawn)	Kir21 block -13.1, TRPC6 activator 14.7, TRPC6 inhibitor -5.07 | HEK293 MPD ctr-2 536.0% | HEK293 MPD ctr 2-2 inactive | TRPC4 ctr mod 108.0% | TRPC4 ctr inh 2 56.0% | TRPC6 block conf 49.5% | TRPC6 act confirm 191.5%
CCOc1cc(C(=O)O/N=C(\N)c2ccccn2)cc(OCC)c1OCC	none
CCOc1ncc(S(=O)(=O)N2CCN(CC)CC2)cc1C(=O)O	none
Cc1cccc(C(=O)N=c2c(C#N)cc3c(=O)n4cccc(C)c4nc3n2Cc2ccco2)c1	TRPC6 inhibitor -5.08 | HEK293 MPD ctr-2 123.5% | HEK293 MPD ctr 2-2 inactive | TRPC4 ctr mod -54.5% | TRPC4 ctr inh 2 36.0% | TRPC6 block conf inactive | TRPC6 act confirm inactive
O=C(CC12CC3CC(CC(C3)C1)C2)NCc1ccc(F)cc1	none
NCCCn1c(C(=O)c2ccc(Cl)cc2)c2ccc(C(F)(F)F)cc2[n+]1[O-]	TRPC6 inhibitor -9.34 | TRPC4 spec 2 55.5% | TRPC4 spec -11.3% | HEK293 MPD ctr 2-1 inactive | HEK293 MPD ctr-1 -179.5% | TRPC6 block conf 67.3% | TRPC6 act confirm inactive
CC1(NC(=O)CC[N+](C)(C)CCO)CS(=O)(=O)CC1S(=O)(=O)[O-] (stereo not drawn)	none
Cc1cccc(-c2cc3nc(C)c(C)c(NCCCn4ccnc4)n3n2)c1	TRPC6 inhibitor -7.4 | TRPC4 spec 2 58% | TRPC4 spec -18% | HEK293 MPD ctr 2-1 inactive | HEK293 MPD ctr-1 inactive | TRPC6 block conf 76% | TRPC6 act confirm inactive
CCCCc1ccc(/C(C)=N/Nc2cc(N3CCOCC3)nc(C)n2)cc1	TRPC6 inhibitor -5.2 | HEK293 MPD ctr-2 inactive | HEK293 MPD ctr 2-2 inactive | TRPC4 ctr mod inactive | TRPC4 ctr inh 2 inactive | TRPC6 block conf inactive | TRPC6 act confirm inactive
CCOCCCn1c(=N)c(C(=O)NCc2ccc3c(c2)OCO3)cc2c(=O)n3cccc(C)c3nc21	TRPC6 inhibitor -5.11 | HEK293 MPD ctr-2 inactive | HEK293 MPD ctr 2-2 inactive | TRPC4 ctr mod -12.0% | TRPC4 ctr inh 2 35.5% | TRPC6 block conf inactive | TRPC6 act confirm inactive
CCN1CCN(c2cc(C)c3cc(NC(=O)c4cncc(Br)c4)ccc3n2)CC1	TRPC6 inhibitor -11 | TRPC4 spec 2 inactive | TRPC4 spec -17% | HEK293 MPD ctr 2-1 inactive | HEK293 MPD ctr-1 -164% | TRPC6 block conf inactive | TRPC6 act confirm inactive
COc1ccccc1CNC(=O)COC(=O)c1nc(Cl)ccc1Cl	none
CC(C)(C)C(=O)NC(=S)NNC(=O)c1ccncc1	none
Cc1ccccc1CSCc1nc2ccccc2[nH]1	none
CCNC(=O)C1(c2ccccc2)CCCC1	none
C[N+]1(CCCOC(=O)C2(c3ccccc3)CCCC2)CCOCC1	TRPC6 inhibitor -5.39 | HEK293 MPD ctr-2 inactive | HEK293 MPD ctr 2-2 inactive | TRPC4 ctr mod inactive | TRPC4 ctr inh 2 inactive | TRPC6 block conf inactive | TRPC6 act confirm inactive
